High-throughput results deposited in PubChem BioAssay by Broad Institute.
Xi reactivation: reactivates the inactive X chromosome in mouse fibroblasts. XiGFP mouse fibroblasts, % GFP-positive cells imaging, 3 d; cells co-treated with 5-aza-dC sensitizer; scaled so ellipticine positive control = 100%. activation, % at 7.58 µM. 360,000 compounds, 0.055% hits;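 active = mean normalized replicate activation at least 10% and every replicate at or above 10%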
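Material: XiGFP fibroblasts, SV40-immortalized; Buffer or medium: DMEM containing 5-aza-dC; Compound dosing: single point; Times: 3 days compound exposure.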
DENV2 CPE: inhibitors of DENV2 cytopathic effect; CPE inhibition, % at 9.99 µM; 350,000 compounds, 1.7% hits; DENV2-infected cells, cytopathic effect rescue, plate reader; AID 651640; in the data active = CPE inhibition above about 20%, passing the limit was not always enough; tested in BHK-21 cells
S100A4 inh HTS: S100A4-myosin IIA interaction inhibition | inhibition, % at 10.7 µM | P26447 | AID 652163 | S100A4/TAMRA-MyoIIA peptide fluorescence polarization | 360,000 compounds, 0.14% hits;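 active = mean inhibition of at least 70% across replicates, with every replicate also reaching that level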
Target sequence (P26447 whole entry, looked up): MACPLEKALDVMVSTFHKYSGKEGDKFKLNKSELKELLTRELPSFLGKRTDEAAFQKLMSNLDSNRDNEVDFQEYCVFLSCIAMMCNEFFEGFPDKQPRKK
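Material: S100A4 monomer (human). Medium: Calcium-containing HEPES buffer, pH 7.2. Probe or stimulus: labelled myosin peptide probe, 5 nM. Compound dosing: one concentration per compound. Timing: polarization read 5 min after assay mix addition, stable 5–60 min. Benchmarks: DMSO as neutral control, TFP as positive control.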
E-sel inducer: induces E-selectin expression in human endothelial cells. P16581. HUVEC E-selectin immunofluorescence imaging; normalized: neutral wells 0, TNF-alpha wells 100. activation, % at 7.58 µM. 260,000 compounds, 0.37% hits. AID 686992;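 active = mean E-selectin-positive cell signal at least 10% of the positive control, reached in at least 60% of replicates, without over 20% cell loss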
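System: HUVEC / Compound: single concentration / Signal: immunofluorescence imaging / Read-out: percent E-selectin-positive cells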
Hits are given with their value; ! = repeats disagree. An excerpt weighted towards active compounds, which were near 2% of everything screened.

`COc1cc(CNc2nccn3ccnc23)cc(OC)c1` gave Xi reactivation inactive, DENV2 CPE 36.3, S100A4 inh HTS inactive and E-sel inducer inactive.
`Cn1cc(C=CC(=O)O)c2nccnc21` gave Xi reactivation inactive, DENV2 CPE inactive, S100A4 inh HTS inactive and E-sel inducer inactive.
For O=C(NCC[C@H]1CC[C@H](NS(=O)(=O)c2ccccc2)[C@@H](CO)O1)c1cc(Cl)cc(Cl)c1 the results were Xi reactivation inactive, DENV2 CPE inactive, S100A4 inh HTS 76 and E-sel inducer inactive.
COc1cc(OC)cc(N(C(=O)c2snc(C(N)=O)c2N)C(C(=O)NCC2CCCO2)c2ccc(C)o2)c1 (stereo not drawn) was read as Xi reactivation inactive, DENV2 CPE inactive, S100A4 inh HTS inactive and E-sel inducer 44.1.
`CC(C)c1ccc(NC(=O)N2CCc3ccccc3C2)cc1` gave Xi reactivation inactive, DENV2 CPE inactive and S100A4 inh HTS inactive.
For CC1(C)C[C@H]2C3=CCC4[C@@]5(C)CC[C@H](O)[C@](C)(CO)C5CC[C@@]4(C)[C@]3(C)CC[C@@]2(C)[C@H](O)[C@@H]1O (stereo partly drawn) the results were DENV2 CPE inactive and S100A4 inh HTS inactive.
COc1ccc(S(=O)(=O)Nc2ccc3c(c2)CC(=O)N([C@H](C)CO)C[C@@H](C)[C@@H](CN(C)Cc2ccc(C(F)(F)F)cc2)O3)cc1 was read as Xi reactivation inactive, DENV2 CPE 23, S100A4 inh HTS inactive and E-sel inducer inactive.
Screening OC[C@H]1O[C@H](c2nc(-c3nc(-c4cccs4)no3)cs2)C[C@@H]1O returned Xi reactivation inactive, DENV2 CPE inactive, S100A4 inh HTS inactive and E-sel inducer inactive.
`O=C(/C=C/c1cn(CC(O)CN2CCCCC2)c2ccccc12)c1ccccc1` (stereo not drawn) gave Xi reactivation inactive, DENV2 CPE 27.4 and S100A4 inh HTS inactive.
`C[C@@H]1CN([C@@H](C)CO)C(=O)Cc2cc(NC(=O)C3CC3)ccc2O[C@@H]1CN(C)Cc1ccc2c(c1)OCO2` gave Xi reactivation inactive, DENV2 CPE inactive, S100A4 inh HTS inactive and E-sel inducer 49.
Cc1ccc(-n2c(SCC(=O)N3CCOCC3)nc(O)cc2=O)cc1 was read as Xi reactivation inactive, DENV2 CPE 69, S100A4 inh HTS inactive and E-sel inducer inactive.
Screening O=C(N[C@H]1CC[C@@H](CCNS(=O)(=O)c2ccc(Cl)cc2)O[C@@H]1CO)c1ccccn1 returned Xi reactivation inactive, DENV2 CPE 53, S100A4 inh HTS inactive and E-sel inducer inactive.
COc1ccc2c3c([nH]c2c1)[C@H](CO)N(C(=O)Nc1ccc(F)cc1)CC31CN(Cc2cc(-c3ccccc3)on2)C1 was read as Xi reactivation inactive, DENV2 CPE 50.2, S100A4 inh HTS inactive and E-sel inducer inactive.
Screening CCCCN1C(=O)C(CC(=O)NCCCN(C)C)CC(C(=O)N(C(C)C)C(C)C)=C1C (stereo not drawn) returned Xi reactivation inactive, DENV2 CPE inactive, S100A4 inh HTS inactive and E-sel inducer inactive.
Screening O=C1NC[C@@H](CCCCN2C[C@H](Cc3ccc(O)cc3)N(CCc3ccc(O)cc3)C(=O)C2=O)N(CC2CCCCC2)C1=O returned Xi reactivation inactive, DENV2 CPE inactive and S100A4 inh HTS inactive.
Screening CCOC(=O)Cn1cc(/C=C(\C#N)C(=O)N2CCOCC2)c2ccccc21 returned Xi reactivation inactive, DENV2 CPE inactive, S100A4 inh HTS inactive and E-sel inducer inactive.
`CN(CCCC(=O)NCc1ccccc1)S(=O)(=O)c1ccc([N+](=O)[O-])cc1` gave Xi reactivation inactive, DENV2 CPE inactive and S100A4 inh HTS inactive.
`CC(C)(C)NC(=O)NC(=O)COC(=O)Cc1coc2ccc3ccccc3c12` gave Xi reactivation inactive, DENV2 CPE inactive, S100A4 inh HTS inactive and E-sel inducer inactive.
For C[C@@H]1CN([C@H](C)CO)C(=O)Cc2cc(NS(C)(=O)=O)ccc2O[C@@H]1CN(C)Cc1ccc(Oc2ccccc2)cc1 the results were Xi reactivation inactive, DENV2 CPE inactive, S100A4 inh HTS inactive and E-sel inducer inactive.
`N#C/C(=C\c1ccc(O)cc1)c1nc2ccccc2o1` gave Xi reactivation inactive, DENV2 CPE inactive, S100A4 inh HTS inactive and E-sel inducer inactive.
Screening CCC(/C=C1\Sc2ccc(OC)cc2N1CC)=C\c1sc2ccc(OC)cc2[n+]1CCCS(=O)(=O)[O-] returned Xi reactivation inactive, DENV2 CPE inactive, S100A4 inh HTS 98.9 and E-sel inducer inactive.
`CCSc1nnc(-c2cc(Br)ccc2N=Cc2c(C)[nH]n(-c3ccccc3)c2=O)c(=O)[nH]1` gave Xi reactivation inactive, DENV2 CPE inactive and S100A4 inh HTS inactive.
For CC(C)(C)c1ccc(S(=O)(=O)N2CCCCC2C(=O)NCc2ccccn2)cc1 (stereo not drawn) the results were Xi reactivation inactive, DENV2 CPE inactive, S100A4 inh HTS inactive and E-sel inducer inactive.
`CCc1cc(Cn2nc(-c3ccccc3)cc2C(=O)NCc2ccc(C)cc2)on1` gave Xi reactivation inactive, DENV2 CPE 111, S100A4 inh HTS inactive and E-sel inducer inactive.
Screening O=C(NCc1ccccc1)C(c1cc2ccccc2o1)n1c(=O)c(-c2cc3ccccc3[nH]2)nc2ccccc21 (stereo not drawn) returned Xi reactivation inactive, DENV2 CPE inactive, S100A4 inh HTS inactive and E-sel inducer inactive.
Screening COc1ccc(-n2c(SCC(=O)N3CCOCC3)nc(O)cc2=O)cc1 returned Xi reactivation inactive, DENV2 CPE inactive, S100A4 inh HTS inactive and E-sel inducer inactive.
C[C@@H]1CN([C@@H](C)CO)C(=O)CCCn2nncc2CO[C@H]1CN(C)Cc1cccc2c1OCCCO2 was read as Xi reactivation inactive, DENV2 CPE 45!, S100A4 inh HTS inactive and E-sel inducer inactive.
For CN(C)/C=C1\C=C2C(=O)c3ccccc3N2C1=O the results were Xi reactivation inconclusive, DENV2 CPE inactive, S100A4 inh HTS 76 and E-sel inducer inactive.
CC(/C=N/N1CCN(c2ccccn2)CC1)=C\c1ccccc1 was read as Xi reactivation inactive, DENV2 CPE 23 and S100A4 inh HTS inactive.
`O=C(Nc1ccccc1)N1CCCCN2[C@H](CO)[C@H](c3ccc(Br)cc3)[C@H]2C1` gave Xi reactivation inactive, DENV2 CPE 32, S100A4 inh HTS inactive and E-sel inducer inactive.
Screening O=S(=O)(Nc1cccc(Cl)c1)c1ccc(-n2cccn2)cc1 returned Xi reactivation inactive, DENV2 CPE inactive, S100A4 inh HTS inactive and E-sel inducer inactive.
For O=C(CCn1c(=O)oc2ccccc21)NCCCN1CCN(c2ccc(F)cc2)CC1 the results were E-sel inducer inactive.
For CCCCn1c(N)c(N(CCC(C)C)C(=O)C2CC(=O)N(c3ccc4c(c3)OCCO4)C2)c(=O)[nH]c1=O (stereo not drawn) the results were Xi reactivation inactive, DENV2 CPE inactive, S100A4 inh HTS inactive and E-sel inducer inactive.
CN(C)CC#Cc1ccc([C@H]2[C@H](CO)N3CCCCN(C(=O)Nc4cc(F)ccc4F)C[C@@H]23)cc1 was read as Xi reactivation inactive, DENV2 CPE 32, S100A4 inh HTS inactive and E-sel inducer inactive.
C[C@@H]1CCCCO[C@H](CN(C)S(=O)(=O)c2cccs2)[C@@H](C)CN([C@H](C)CO)C(=O)c2cc(NS(=O)(=O)c3ccc(F)cc3)ccc2O1 was read as Xi reactivation inactive, DENV2 CPE inactive and S100A4 inh HTS inactive.
O=C(C1CCOCC1)N1CC2(C1)[C@H](c1ccccc1)[C@@H](CO)N2Cc1ccc(Cl)cc1 was read as Xi reactivation inactive, DENV2 CPE 29, S100A4 inh HTS inactive and E-sel inducer inactive.
